# Assay results of several laboratories.
# Protocols differ between the studies behind these lines.
# Target: Serine/threonine-protein kinase Nek9 (NEK9, Homo sapiens, UniProt Q8TD19)
# Residues used in one study (Q8TD19 1-979): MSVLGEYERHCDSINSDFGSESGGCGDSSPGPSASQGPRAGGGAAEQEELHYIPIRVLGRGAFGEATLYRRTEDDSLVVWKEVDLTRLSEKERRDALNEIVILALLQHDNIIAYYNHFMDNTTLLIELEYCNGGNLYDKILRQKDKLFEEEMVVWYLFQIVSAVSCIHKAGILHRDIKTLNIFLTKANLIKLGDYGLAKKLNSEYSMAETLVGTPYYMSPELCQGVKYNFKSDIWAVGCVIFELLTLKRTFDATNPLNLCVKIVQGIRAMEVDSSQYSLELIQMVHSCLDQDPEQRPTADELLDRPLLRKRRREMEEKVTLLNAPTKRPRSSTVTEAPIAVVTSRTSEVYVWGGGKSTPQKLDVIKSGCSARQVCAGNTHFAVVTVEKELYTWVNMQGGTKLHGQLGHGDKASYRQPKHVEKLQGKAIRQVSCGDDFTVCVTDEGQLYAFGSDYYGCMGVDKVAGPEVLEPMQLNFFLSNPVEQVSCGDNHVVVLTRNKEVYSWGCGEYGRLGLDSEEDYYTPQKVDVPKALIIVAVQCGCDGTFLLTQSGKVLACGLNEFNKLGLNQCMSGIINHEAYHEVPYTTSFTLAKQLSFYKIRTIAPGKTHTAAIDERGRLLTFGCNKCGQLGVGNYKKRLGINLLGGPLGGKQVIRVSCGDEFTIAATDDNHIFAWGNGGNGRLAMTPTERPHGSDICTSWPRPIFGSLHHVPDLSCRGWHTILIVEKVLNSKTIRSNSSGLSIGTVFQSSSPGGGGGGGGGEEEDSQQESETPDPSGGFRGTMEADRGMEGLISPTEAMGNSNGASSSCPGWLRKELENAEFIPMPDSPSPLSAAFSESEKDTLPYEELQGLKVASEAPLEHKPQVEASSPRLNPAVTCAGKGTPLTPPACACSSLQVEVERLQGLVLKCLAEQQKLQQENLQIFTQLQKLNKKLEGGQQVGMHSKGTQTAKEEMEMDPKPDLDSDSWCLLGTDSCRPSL
SMILES,effect on,method,concentration,remaining binding [%]
c1cncc(-c2cccc(Nc3nccc(NC4CCCCC4)n3)c2)c1,binding,competition with immobilised ligand,10 µM,95
Cc1cnn2ncc(-c3ccnc(N(C)C)n3)c2c1,binding,,1 µM,100
C[C@H](c1ccc(F)cc1)N(Cc1cccc(C(=O)O)c1)C(=O)c1cnc2ccccc2c1,cell-free assay,competition with immobilised ligand,1 µM,100
C[C@H]1CCN(c2nccc(-c3cnn4ncccc34)n2)C1,binding,,1 µM,100
O=C(NCCCN1CCOCC1)c1ccc(Nc2ncc(Cl)c(-c3ccc(Cl)s3)n2)cc1,binding,competition with immobilised ligand,1 µM,13
Nc1ncc2c(n1)-c1c([nH]c3ccc(C#CC4CC4)cc13)CCCC2,binding,competition with immobilised ligand,1 µM,91
F[C@@H]1CCN(c2nccc(-c3cnn4ncccc34)n2)C1,binding,,1 µM,100
CCCOc1ccc([C@H]2[C@H](C(=O)O)[C@@H](c3ccc4c(c3)OCO4)CN2CC(=O)Nc2c(CC)cccc2CC)cc1,cell-free assay,competition with immobilised ligand,1 µM,95
COc1ccnn2ncc(-c3ccnc(N(C)C)n3)c12,binding,,1 µM,100
O=C(Nc1c[nH]nc1C(=O)NC1CCNCC1)c1cc(F)cc(F)c1,binding,competition with immobilised ligand,1 µM,100
COc1ccc2cc(OCC3(C(=O)O)CN(C(=O)c4ccc(F)cc4)C3)ccc2c1,cell-free assay,competition with immobilised ligand,1 µM,100
CCN1CCN(Cc2ccc(C(=O)Nc3ccc(C)c(Oc4ccc5c(c4)CC(=O)N5)c3)cc2C(F)(F)F)CC1,binding,competition with immobilised ligand,1 µM,100
CN(C)c1nccc(-c2cnc3ncccn23)n1,binding,,1 µM,88
CC(=O)Nc1c(C(C)=O)c(=O)n(C)c2nc(-c3ccc(Cl)cc3Cl)c(-c3ccc(Cl)cc3)cc12,cell-free assay,competition with immobilised ligand,1 µM,100
c1cnn2ncc(-c3ccnc(N4CCC45COC5)n3)c2c1,binding,,1 µM,82
COc1cnc(Nc2cccc(S(N)(=O)=O)c2)nc1N1CCN(c2ccccc2)C(=O)C1,binding,competition with immobilised ligand,1 µM,99
FC(F)(F)Oc1cccc(-c2cnc3ccc(-c4ccncc4)nn23)c1,cell-free assay,competition with immobilised ligand,5 µM,91
N[C@@H]1CCN(c2nccc(-c3cnn4ncccc34)n2)C1,binding,,1 µM,100
O=C(c1ccc(Nc2nccc(-c3cc4ccccc4s3)n2)cc1)N1CCC(N2CCCC2)CC1,binding,competition with immobilised ligand,1 µM,100
CN(C)C(=O)Cn1cc(-c2nc([C@@](C)(c3ccc(-c4cnc(N)nc4)cc3)C3CC3)no2)cn1,cell-free assay,competition with immobilised ligand,1 µM,95
Cc1cnc(Nc2ccc(C(=O)N3CCC(N4CCCC4)CC3)cc2)nc1-c1cc2ccccc2s1,binding,competition with immobilised ligand,1 µM,14
NS(=O)(=O)c1cc(NC(=O)C2(c3ccccc3Cl)CC2)ccc1Oc1cccc(Cl)c1,cell-free assay,competition with immobilised ligand,1 µM,94
